Results on four molecules are retold here after publication PMC12772459 (The Journal of general physiology, 2025).

For data set [1] the following is noted: ref Volkmann et al., 2016; cited from earlier work.
A further data set concerns the target GluN1/2A-M788T (Rattus norvegicus, UniProt P35439+Q00959, M788T). The data set can be described thus: Two-electrode voltage-clamp recordings, mutant GluN1/2A-M788T. It is filed as cell-based. Background: Two-electrode voltage clamp is typically applied to oocytes expressing channels or transporters.
The next data set concerns the target GluN1/2D receptors (Rattus norvegicus, UniProt P35439+Q62645). The data set can be described thus: Two-electrode voltage-clamp recordings of recombinant GluN1/2D receptors. Format: cell-based. The conditions noted are these: for Hill slope nH of inhibition: 0.1 μM glycine, 100 μM glutamate; for selectivity for GluN1/2A over GluN1/2D: glycine concentration close to respective EC50.

Another data set deals with GluN1/2A-E789Q (Rattus norvegicus, UniProt P35439+Q00959, E789Q). The data set can be described thus: Two-electrode voltage-clamp recordings, mutant GluN1/2A-E789Q. It is filed as cell-based.
The target in data set [2] is T1, GluN1/2A receptors (Rattus norvegicus, UniProt P35439+Q00959). Format: cell-based. As to conditions: for selectivity for GluN1/2A over GluN1/2B-D receptors: in 1 μM glycine; for IC50: read-out: IC50 (95% CI), […] μM glycine.
T1 sequence (Q00959 23-1464, other chains not shown): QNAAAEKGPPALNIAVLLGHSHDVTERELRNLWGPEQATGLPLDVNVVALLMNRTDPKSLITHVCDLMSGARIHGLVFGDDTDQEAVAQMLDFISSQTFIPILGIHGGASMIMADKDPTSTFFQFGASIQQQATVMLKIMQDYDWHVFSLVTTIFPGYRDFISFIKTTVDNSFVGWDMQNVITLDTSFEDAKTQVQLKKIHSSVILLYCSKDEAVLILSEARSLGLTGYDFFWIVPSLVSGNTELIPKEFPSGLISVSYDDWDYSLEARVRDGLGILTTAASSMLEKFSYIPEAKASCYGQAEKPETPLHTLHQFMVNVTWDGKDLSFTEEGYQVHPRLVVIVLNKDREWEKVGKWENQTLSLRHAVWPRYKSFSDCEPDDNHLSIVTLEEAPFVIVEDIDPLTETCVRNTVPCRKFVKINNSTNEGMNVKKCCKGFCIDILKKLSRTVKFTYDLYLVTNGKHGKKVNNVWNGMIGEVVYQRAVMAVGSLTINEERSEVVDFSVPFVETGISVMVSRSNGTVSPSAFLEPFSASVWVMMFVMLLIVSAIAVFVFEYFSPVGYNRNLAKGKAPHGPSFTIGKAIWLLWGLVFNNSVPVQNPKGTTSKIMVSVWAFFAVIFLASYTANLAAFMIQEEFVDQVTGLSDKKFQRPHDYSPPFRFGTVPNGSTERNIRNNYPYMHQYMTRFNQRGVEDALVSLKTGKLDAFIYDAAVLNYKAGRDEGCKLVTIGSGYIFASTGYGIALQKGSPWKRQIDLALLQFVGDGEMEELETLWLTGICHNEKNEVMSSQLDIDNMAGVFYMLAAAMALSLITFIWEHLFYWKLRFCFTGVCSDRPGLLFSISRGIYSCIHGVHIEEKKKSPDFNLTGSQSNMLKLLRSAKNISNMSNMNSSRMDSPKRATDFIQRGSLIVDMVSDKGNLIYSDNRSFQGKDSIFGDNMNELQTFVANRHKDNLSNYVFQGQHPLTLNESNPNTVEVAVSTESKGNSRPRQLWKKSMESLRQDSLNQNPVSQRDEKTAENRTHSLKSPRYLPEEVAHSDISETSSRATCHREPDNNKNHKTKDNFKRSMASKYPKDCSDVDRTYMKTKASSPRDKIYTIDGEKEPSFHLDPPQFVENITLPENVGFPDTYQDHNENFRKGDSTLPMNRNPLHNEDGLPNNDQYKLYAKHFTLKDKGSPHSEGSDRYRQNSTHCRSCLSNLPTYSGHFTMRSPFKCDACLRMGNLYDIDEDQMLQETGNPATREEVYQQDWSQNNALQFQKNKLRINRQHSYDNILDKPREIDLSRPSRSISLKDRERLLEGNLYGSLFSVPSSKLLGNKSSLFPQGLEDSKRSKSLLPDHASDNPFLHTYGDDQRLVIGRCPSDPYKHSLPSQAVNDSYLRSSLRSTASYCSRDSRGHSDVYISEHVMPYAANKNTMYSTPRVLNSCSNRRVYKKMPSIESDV
For data set [3], the system named is triheteromeric GluN1/2A/2B receptors. Format: cell-based, rat. As to conditions: 100 μM glutamate; for Hill slope nH of inhibition: 1 μM glycine; for IC50: read-out: IC50 (95% CI), […] μM glycine.
The target in another data set is GluN1/2A-T797S (Rattus norvegicus, UniProt P35439+Q00959, T797S). The data set can be described thus: Two-electrode voltage-clamp recordings, mutant GluN1/2A-T797S. It is filed as cell-based.
Chain of GluN1/2A-T797S (Q00959 23-1464 T797S, other chains not shown): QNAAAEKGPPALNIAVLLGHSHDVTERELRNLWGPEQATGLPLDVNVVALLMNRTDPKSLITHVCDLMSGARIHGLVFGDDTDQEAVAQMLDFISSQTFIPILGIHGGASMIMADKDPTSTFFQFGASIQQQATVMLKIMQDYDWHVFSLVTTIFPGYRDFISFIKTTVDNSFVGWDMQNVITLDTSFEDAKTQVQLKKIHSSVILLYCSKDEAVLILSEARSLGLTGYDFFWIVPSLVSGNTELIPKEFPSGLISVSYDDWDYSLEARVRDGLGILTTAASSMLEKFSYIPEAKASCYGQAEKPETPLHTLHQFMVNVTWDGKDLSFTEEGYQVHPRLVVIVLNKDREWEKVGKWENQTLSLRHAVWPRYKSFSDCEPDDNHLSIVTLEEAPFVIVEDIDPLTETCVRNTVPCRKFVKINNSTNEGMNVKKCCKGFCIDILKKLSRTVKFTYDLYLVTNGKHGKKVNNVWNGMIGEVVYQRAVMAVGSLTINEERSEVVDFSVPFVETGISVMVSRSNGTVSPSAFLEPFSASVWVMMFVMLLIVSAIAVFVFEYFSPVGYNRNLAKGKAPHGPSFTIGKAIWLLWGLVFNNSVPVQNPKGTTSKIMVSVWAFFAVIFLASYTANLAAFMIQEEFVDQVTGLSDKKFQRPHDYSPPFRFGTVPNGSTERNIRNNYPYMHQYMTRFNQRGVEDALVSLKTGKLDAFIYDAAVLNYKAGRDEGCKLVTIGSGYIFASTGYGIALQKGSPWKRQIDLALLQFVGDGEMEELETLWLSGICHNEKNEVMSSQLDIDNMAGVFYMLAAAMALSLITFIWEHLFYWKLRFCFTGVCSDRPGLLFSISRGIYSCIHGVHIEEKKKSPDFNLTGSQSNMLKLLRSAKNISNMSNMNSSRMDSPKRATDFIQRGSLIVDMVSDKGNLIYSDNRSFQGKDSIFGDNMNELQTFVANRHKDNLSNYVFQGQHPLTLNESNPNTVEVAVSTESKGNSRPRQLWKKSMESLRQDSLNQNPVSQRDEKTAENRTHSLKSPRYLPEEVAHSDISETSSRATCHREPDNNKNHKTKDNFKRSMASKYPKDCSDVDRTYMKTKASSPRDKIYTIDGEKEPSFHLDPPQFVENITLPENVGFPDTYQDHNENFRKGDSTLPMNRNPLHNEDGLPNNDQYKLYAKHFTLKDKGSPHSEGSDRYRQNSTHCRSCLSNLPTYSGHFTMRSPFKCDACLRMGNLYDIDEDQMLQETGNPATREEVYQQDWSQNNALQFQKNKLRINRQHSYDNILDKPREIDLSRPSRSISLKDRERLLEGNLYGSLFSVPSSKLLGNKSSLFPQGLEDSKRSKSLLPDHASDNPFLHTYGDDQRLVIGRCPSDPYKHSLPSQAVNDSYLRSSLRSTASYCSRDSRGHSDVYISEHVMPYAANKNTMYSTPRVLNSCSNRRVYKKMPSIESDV
In the next data set the target is GluN1/2A-V529I (Rattus norvegicus, UniProt P35439+Q00959, V529I). As to the kind of experiment: Two-electrode voltage-clamp recordings, mutant GluN1/2A-V529I. Format: cell-based.
Data set [4] has as its target T1, GluN1/2A receptors. The conditions noted are these: ref Lotti et al., 2025, cited from earlier work; for Kb: read-out: binding affinity KB.
The next data set concerns the target GluN1/2A-V783L (Rattus norvegicus, UniProt P35439+Q00959, V783L). As to the kind of experiment: Two-electrode voltage-clamp recordings, mutant GluN1/2A-V783L. Format: cell-based. As to conditions: 0.5 μM glycine; for Hill slope nH of inhibition: 300 μM glutamate; for decrease of potency compared to wild type GluN1/2A: saturating glutamate.
A further data set concerns the target GluN1/2A-V783F (Rattus norvegicus, UniProt P35439+Q00959, V783F). As to the kind of experiment: Two-electrode voltage-clamp recordings, mutant GluN1/2A-V783F. Format: cell-based. As to conditions: 0.5 μM glycine; for Hill slope nH of inhibition: 300 μM glutamate; for decrease of potency compared to wild type GluN1/2A: saturating glutamate.
The next data set deals with GluN1/2C receptors (Rattus norvegicus, UniProt P35439+Q00961). The data set can be described thus: Two-electrode voltage-clamp recordings of recombinant GluN1/2C receptors. It is filed as cell-based. As to conditions: for selectivity for GluN1/2A over GluN1/2C: glycine concentration close to respective EC50.
In a further data set the target is GluN1/2A-M788I (Rattus norvegicus, UniProt P35439+Q00959, M788I). The data set can be described thus: Two-electrode voltage-clamp recordings, mutant GluN1/2A-M788I. Format: cell-based.
Another data set deals with GluN1/2B receptors (Rattus norvegicus, UniProt P35439+Q00960). As to the kind of experiment: Two-electrode voltage-clamp recordings of recombinant GluN1/2B receptors. It is filed as cell-based. As to conditions: for Hill slope nH of inhibition: 0.3 μM glycine, 100 μM glutamate; for selectivity for GluN1/2A over GluN1/2B: glycine concentration close to respective EC50.
Chain of GluN1/2B receptors (Q00960 27-1482, other chains not shown): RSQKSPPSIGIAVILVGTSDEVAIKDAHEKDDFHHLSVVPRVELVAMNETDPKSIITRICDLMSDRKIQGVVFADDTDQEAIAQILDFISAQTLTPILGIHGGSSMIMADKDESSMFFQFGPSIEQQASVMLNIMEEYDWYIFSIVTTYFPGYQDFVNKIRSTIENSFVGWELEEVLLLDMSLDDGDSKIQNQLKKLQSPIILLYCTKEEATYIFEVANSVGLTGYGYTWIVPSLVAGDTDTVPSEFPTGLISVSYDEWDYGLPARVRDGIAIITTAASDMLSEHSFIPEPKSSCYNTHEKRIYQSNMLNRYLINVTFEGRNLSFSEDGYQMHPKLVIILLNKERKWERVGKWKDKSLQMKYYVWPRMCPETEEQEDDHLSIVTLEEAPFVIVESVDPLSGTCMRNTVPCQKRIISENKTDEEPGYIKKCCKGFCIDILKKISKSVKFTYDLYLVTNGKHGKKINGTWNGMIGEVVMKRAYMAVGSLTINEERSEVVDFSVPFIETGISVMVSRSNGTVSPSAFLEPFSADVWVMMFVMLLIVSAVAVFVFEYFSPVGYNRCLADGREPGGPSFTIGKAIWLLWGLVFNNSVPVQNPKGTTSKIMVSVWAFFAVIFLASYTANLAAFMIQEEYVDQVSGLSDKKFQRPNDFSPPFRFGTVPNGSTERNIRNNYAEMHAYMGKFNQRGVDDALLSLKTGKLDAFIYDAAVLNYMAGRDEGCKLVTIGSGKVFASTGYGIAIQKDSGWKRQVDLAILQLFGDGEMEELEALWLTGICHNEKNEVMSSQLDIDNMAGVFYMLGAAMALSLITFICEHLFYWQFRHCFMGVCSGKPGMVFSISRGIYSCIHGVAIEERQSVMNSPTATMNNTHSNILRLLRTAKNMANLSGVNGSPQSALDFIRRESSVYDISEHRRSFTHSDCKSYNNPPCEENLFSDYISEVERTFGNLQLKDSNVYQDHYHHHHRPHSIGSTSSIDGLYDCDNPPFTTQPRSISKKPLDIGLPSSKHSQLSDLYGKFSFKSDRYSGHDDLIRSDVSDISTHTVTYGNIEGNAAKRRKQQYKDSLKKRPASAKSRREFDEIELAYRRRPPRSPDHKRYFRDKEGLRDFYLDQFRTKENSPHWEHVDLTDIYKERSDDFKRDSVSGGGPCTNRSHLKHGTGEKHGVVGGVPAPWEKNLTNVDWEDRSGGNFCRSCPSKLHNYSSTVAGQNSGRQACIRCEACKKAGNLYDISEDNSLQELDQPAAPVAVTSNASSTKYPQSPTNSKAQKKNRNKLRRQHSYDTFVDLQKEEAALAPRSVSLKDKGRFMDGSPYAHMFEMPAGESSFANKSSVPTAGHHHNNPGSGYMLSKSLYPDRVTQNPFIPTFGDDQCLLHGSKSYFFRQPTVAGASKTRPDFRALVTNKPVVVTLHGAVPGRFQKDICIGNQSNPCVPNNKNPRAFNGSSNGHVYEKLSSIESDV
The target in another data set is GluN1/2A-Y754K (Rattus norvegicus, UniProt P35439+Q00959, Y754K). The data set can be described thus: Two-electrode voltage-clamp recordings, mutant GluN1/2A-Y754K. Format: cell-based. As to conditions: 300 μM glutamate.
Data set [5] addresses T1, GluN1/2A receptors. It is filed as cell-based. As to conditions: global non-linear regression of glycine concentration-response data.
A further data set addresses GluN1/2A-I755V (Rattus norvegicus, UniProt P35439+Q00959, I755V). The data set can be described thus: Two-electrode voltage-clamp recordings, mutant GluN1/2A-I755V. Format: cell-based. As to conditions: 300 μM glutamate.
A further data set deals with GluN1/2A-I755F (Rattus norvegicus, UniProt P35439+Q00959, I755F). As to the kind of experiment: Two-electrode voltage-clamp recordings, mutant GluN1/2A-I755F. Format: cell-based.
The target of the next data set is GluN1/2A-I755V+Y754K (Rattus norvegicus, UniProt P35439+Q00959, I755V/Y754K). As to the kind of experiment: Two-electrode voltage-clamp recordings, mutant GluN1/2A-I755V+Y754K. It is filed as cell-based. The conditions noted are these: 1 μM glycine, 300 μM glutamate.
The test system of data set [6] is NMDA receptor-mediated EPSCs from CA1 pyramidal neurons. It is filed as cell-based, mouse. The conditions noted are these: 3 μM compound, baseline vs following NAM application. The method, boiled down:
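Hippocampal slices from 3–5-week-old male and female C57BL/6J mice, perfused with aCSF at 32 °C. Whole-cell recordings from CA1 cells with Cs-based internal solution at +40 mV. Schaffer collaterals stimulated every 30 s with 10 μM NBQX and 10 μM gabazine. After 5-min baseline, test compound bath-applied at 3 μM. τW from double-exponential fit of deactivation; ratio paired t-test.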

The target in data set [7] is triheteromeric GluN1/2A/2B receptors. As to conditions: read-out: glycine EC50; previously reported; ref Lotti et al., 2025; cited from earlier work.
[8] abbreviates: glycine near EC50, saturating glutamate.
Where [9] appears, read: read-out: IC50 (95% CI), […] μM glycine, 300 μM glutamate.
Where [10] appears, read: read-out: IC50 (95% CI), […] μM glycine.

Where two headings read alike, the source gives them in different places. A value given as a limit tells only on which side of the number the result lay.

The IC50 is the concentration at which inhibition is half-maximal. A word on the EC50: it is the concentration giving half of the maximal effect.

For `O=C(NNC(=O)c1ccc(CNS(=O)(=O)c2ccc(F)c(Cl)c2)cc1)c1ccccc1` [TCN-201], in data set [1], the blood-brain barrier penetration entry is given as “lack blood-brain barrier penetration”. Also, the “Hill slope nH of inhibition” value at GluN1/2A-M788T (0.3 μM glycine, 300 μM glutamate) is given as 1.4; at GluN1/2D receptors, 1.9; at GluN1/2A-E789Q (1 μM glycine, 300 μM glutamate), 1.3; on GluN1/2A receptors [2] (1 μM glycine, 100 μM glutamate), 1.2; in data set [3], 1.2; at GluN1/2A-T797S (1 μM glycine, 300 μM glutamate) it was 1.4. Also, the “Hill slope nH of inhibition” value is recorded as 1.5 on GluN1/2A-V529I (1 μM glycine, 300 μM glutamate); 1.1 on GluN1/2A-V783L; 1.1 at GluN1/2A-V783F; 1.3 on GluN1/2A-M788I (1 μM glycine, 300 μM glutamate); 1.6 on GluN1/2B receptors. Besides, the “decrease of potency compared to wild type GluN1/2A” value on GluN1/2A-M788T (setting [8]) is “no significant effects”; on GluN1/2A-T797S (setting [8]), “no significant effects”; at GluN1/2A-V529I (setting [8]), 1.5 fold; at GluN1/2A-V783L, 8.1 fold; on GluN1/2A-V783F, 1.9 fold; at GluN1/2A-M788I (setting [8]) it was “no significant effects”. For the same molecule, the half-inhibitory concentration (IC50) at GluN1/2A-M788T (read-out: IC50 (95% CI), 0.3 μM glycine, 300 μM glutamate) was 140 nM; on GluN1/2A-E789Q (setting [9]), 0.078 µM; on GluN1/2A receptors [2] (100 μM glutamate), 0.1 µM; in [3] it was 0.28 µM; at GluN1/2A-T797S (setting [9]), 0.068 µM; on GluN1/2A-M788I (setting [9]), 0.12 µM. At GluN1/2D receptors, the “selectivity for GluN1/2A over GluN1/2D” value was 39 fold. For the same molecule, the “change of potency compared to wild type GluN1/2A” value on GluN1/2A-E789Q (setting [8]) is “no significant effects”. In addition, on GluN1/2A receptors [2], the “selectivity for GluN1/2A over GluN1/2B-D receptors” value is listed as greater than 50 fold. Also, the Kb at GluN1/2A receptors [4] was 42 nM. For the same molecule, the “negative allosteric interaction constant α” value on GluN1/2A receptors [4] is 0.0032. In addition, the “selectivity for GluN1/2A over GluN1/2C” value at GluN1/2C receptors was greater than 50 fold. Also, the “selectivity for GluN1/2A over GluN1/2B” value on GluN1/2B receptors is listed as 30 fold.
Regarding `O=C(CSc1nnc(NCc2ccccc2)s1)NCC1CCCCC1` [TCN-213], the “Hill slope nH of inhibition” value came to 1.1 on GluN1/2A-Y754K (1 μM glycine); 1.5 on GluN1/2D receptors; 1.1 at GluN1/2A receptors [2] (1 μM glycine, 10 μM glutamate); 1.1 at GluN1/2A receptors [2] (1 μM glycine, 100 μM glutamate); 1.3 at GluN1/2A receptors [2] (30 μM glycine, 300 μM glutamate); 0.9 in data set [3]. Further, the “Hill slope nH of inhibition” value is 1.1 at GluN1/2A-I755V (1 μM glycine); 1.1 at GluN1/2A-V783L; 1.1 on GluN1/2A-V783F; 1.1 on GluN1/2C receptors (0.3 μM glycine, 100 μM glutamate); 1.0 at GluN1/2A-I755F (1 μM glycine, 300 μM glutamate); 1.0 at GluN1/2A-I755V+Y754K. The “Hill slope nH of inhibition” value at GluN1/2B receptors is reported as 1.3. The IC50 at GluN1/2A-Y754K (setting [10]) stood at 1.2 µM; on GluN1/2A receptors [2] (10 μM glutamate), 0.96 µM; on GluN1/2A receptors [2] (100 μM glutamate) it was 0.83 µM; in [3] it was 4 µM; on GluN1/2A-I755V (setting [10]), 1.2 µM; on GluN1/2A-I755F (setting [9]) it was 1.1 µM. Moreover, at GluN1/2D receptors, the “selectivity for GluN1/2A over GluN1/2D” value is given as 29 fold. In addition, the “selectivity for GluN1/2A over GluN1/2B-D receptors” value on GluN1/2A receptors [2] is on record as greater than 50 fold. Further, at GluN1/2A receptors [5], the “allosteric constant α” value was determined as 0.043. In addition, the “decrease of potency compared to wild type GluN1/2A” value at GluN1/2A-V783L was 4.8 fold; at GluN1/2A-V783F, 2.6 fold. The “selectivity for GluN1/2A over GluN1/2C” value at GluN1/2C receptors is given as 16 fold. The “reduction of potency compared to wild type GluN1/2A” value on GluN1/2A-I755F (glycine EC50 concentration, saturating glutamate) was “not significantly different”. Also, the “selectivity for GluN1/2A over GluN1/2B” value on GluN1/2B receptors was found to be 22 fold.
Turning to `Cc1ncc(CNC(=O)c2cnc(CNS(=O)(=O)c3ccc(F)c(Cl)c3)cn2)s1` [MPX-004], on GluN1/2A receptors [4], the Kb was 9.3 nM and the “negative allosteric interaction constant α” value is 0.0018. Besides, in data set [6], the “effect on EPSC decay times (weighted deactivation time constant τW)” value is recorded as “increases EPSC decay times”.
`NCC(=O)O` [Glycine]: the concentration for a half-maximal effect (EC50) in [7] was 990 nM.
